The text below walks through data of ChEMBL document CHEMBL3352721, “Identification, optimization, and pharmacology of acylurea GHS-R1a inverse agonists” (J Med Chem, 2014).

Molecules are shown by their SMILES. Active and inactive are the calls of the source. No cut-off for these calls is given here. Non-standard residues stand in square brackets, D forms with d. Residues, ends and D or L forms follow the SMILES beside them. dTrp(2-Me) = Cc1[nH]c2ccccc2c1C[C@@H](N)C(=O)O

A short description of series [1]: Lipophilicity, logD of the compound. The class given is physicochemical. The conditions noted are these: octanol/water.
Series [2] can be described thus: Ratio of drug level in homogenized brain to plasma in CD1 mouse at 0.9 mg/kg, po measured after 6 hrs by LC-MS/MS method. Also noted: dose 0.9 mg/kg, route oral. The conditions noted are these: read-out: BPR. Type of series: ADME, organism-based. The essentials:
(§1)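 CD-1 mice dosed PO in 1% Pluronic F127. Drug was measured in homogenized brain and in plasma 6 h after dosing and expressed as a brain:plasma ratio. The free ratio used free fraction measured in mouse plasma and rat brain (brain slice or brain homogenate).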

Series [3] is described as follows: Ratio of free drug level in homogenized brain to plasma in CD1 mouse measured 6 hrs after oral dosing by LC-MS/MS method. The class given is ADME. The essentials: as §1
The nature of series [4]: Cmax in CD1 mouse at 2 mg/kg, po by LC-MS/MS method. The class given is ADME, organism-based. Also noted: dose 2 mg/kg, route oral. The conditions noted are these: in vivo. The essentials: (§2)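 Oral gavage in male HW rats, beagle dogs or CD-1 mice, vehicle Pluronic F127 in water. EDTA plasma was collected over 24 h and quantified by LC/MS/MS after acetonitrile precipitation. Cmax and bioavailability were obtained by non-compartmental analysis against IV data.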

The test system of series [5] is MDR1. As to the kind of experiment: Apparent permeability in MDCK cells expressing MDR1 at 10 uM assessed as apical to basolateral side transport. The class given is ADME, cell-based, Canis lupus familiaris. The settings on record: dog. The essentials:
(§3)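 MDCK-MDR1 monolayers incubated with compound at 10 µM; permeability measured in both A→B and B→A directions, giving Papp A-B (x10^6 cm/s) and the efflux ratio.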

The target of series [6] is Growth hormone secretagogue receptor type 1 (Homo sapiens, UniProt Q92847). As to the kind of experiment: Displacement of [125I]human ghrelin from human GHS-R1a expressed in HEK cell membranes after 60 mins by gamma counting method. Further details: species or system HEK293. For orientation: Loss of bound radioactivity is the signal in a displacement assay; it reports binding, not function.
Sequence of Growth hormone secretagogue receptor type 1 (Q92847 whole entry): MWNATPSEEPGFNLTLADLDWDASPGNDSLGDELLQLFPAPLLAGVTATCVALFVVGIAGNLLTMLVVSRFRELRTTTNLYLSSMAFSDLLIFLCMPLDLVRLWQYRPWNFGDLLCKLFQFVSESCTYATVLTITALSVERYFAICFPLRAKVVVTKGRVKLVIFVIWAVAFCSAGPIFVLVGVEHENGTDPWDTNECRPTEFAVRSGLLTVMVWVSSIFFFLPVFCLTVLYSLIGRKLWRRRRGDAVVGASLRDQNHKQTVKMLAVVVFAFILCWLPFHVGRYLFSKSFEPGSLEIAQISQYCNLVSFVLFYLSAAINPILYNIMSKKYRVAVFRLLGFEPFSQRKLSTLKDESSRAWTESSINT

For series [7], the system named is MDR1. As to the kind of experiment: Efflux ratio in MDCK cells expressing MDR1 at 10 uM. The settings on record: dog. Type of series: ADME, cell-based, Canis lupus familiaris. The essentials: as §3
Another series relates to Mus musculus. The series is described as follows: Increase in food intake in po dosed C57Bl6j mouse free feeding model measured in 2 hrs intervals. Type of series: functional, organism-based. In a few lines: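 Male mice (C57Bl6j, GHSr1-/- or wild-type littermates) were acclimatized 3 weeks to reversed light-dark, then individually housed 7 days and grouped (n=10-12) by baseline intake and body weight. Suspensions in 1% Pluronic F127 or vehicle were gavaged at 10 mL/kg about 1 h before dark onset. Pre-weighed food was reweighed at 2, 4, 6 and 24 h.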

Series [8] is described as follows: Ratio of drug level in homogenized brain to plasma in CD1 mouse at 2.7 mg/kg, po measured after 6 hrs by LC-MS/MS method. The conditions noted are these: read-out: BPR. Type of series: ADME, organism-based. Further details: dose 2.7 mg/kg, route oral. The essentials:
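Brain homogenate and plasma drug levels were taken 6 h after oral dosing, and their ratio was reported. Plasma was assayed by LC/MS/MS after acetonitrile protein precipitation.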

Series [9] can be described thus: Ratio of free drug level in homogenized brain to plasma in Han-Wistar rat measured 1 hr after iv bolus then iv infusion by LC-MS/MS method. Type of series: ADME, organism-based. The settings on record: read-out: BPR. In a few lines: (§4)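 Brain:plasma ratio in homogenized brain 1 h after IV bolus followed by IV infusion. The free ratio used free fractions measured in plasma and brain (brain slice method or brain homogenate).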

The nature of series [10]: Cmax in Han-Wistar rat at 2 mg/kg, po by LC-MS/MS method. The class given is ADME, organism-based. Also noted: dose 2 mg/kg, route oral. The settings on record: in vivo. The essentials:
as §2

Series [11] can be described thus: Ratio of drug level in homogenized brain to plasma in Han-Wistar rat measured 1 hr after iv bolus then iv infusion by LC-MS/MS method. Type of series: ADME, organism-based. The settings on record: read-out: BPR. The essentials:
as §4

A word on the logD: it is lipophilicity at a set pH, counting ionised and neutral species. The low end stands for lower lipophilicity, the high end for higher lipophilicity. As usually defined, the Cmax is the highest concentration seen after dosing. In general, Papp A→B refers to the apparent permeability from the apical to the basolateral side of a cell layer. Usually IC50 stands for the concentration that inhibits the measured activity by half. A lower IC50 goes with greater potency in that assay. As usually defined, the efflux ratio is the permeability from basolateral to apical divided by that in the opposite direction, in the common usage.

Consider `CN1CCC(S(=O)(=O)c2ccc3nc(NC(=O)NC(=O)c4cc(N5CCCC5)c(C#N)cc4Cl)sc3c2)CC1`, for which the logD in series [1] is 3. For the same compound, in series [2], the Kp at 6 h is 0.072. Moreover, the Kp uu at 6 h in [3] worked out at 0.38. The same compound displayed a Cmax in series [4] of 840 nM. Besides, the apparent permeability from apical to basolateral (Papp A→B) at 10 µM with MDR1 [5] worked out at 3 ×10⁻⁶ cm/s. The IC50 in [6] turned out to be 0.4 nM. Further, in the series with MDR1 [7], the efflux ratio at 10 µM is 0.47.
Take `Cc1[nH]c2ccccc2c1C[C@@H](NC(=O)[C@@H](N)Cc1c[nH]cn1)C(=O)N[C@@H](C)C(=O)N[C@@H](Cc1c[nH]c2ccccc12)C(=O)N[C@H](Cc1ccccc1)C(=O)N[C@@H](CCCCN)C(N)=O` (H-H[dTrp(2-Me)]AW[dF]K-NH2): the result in the series with Mus musculus was Active.
In [1], `CN1CCC(S(=O)(=O)c2ccc3nc(NC(=O)NC(=O)c4cc5c(cc4Cl)CCN5C)sc3c2)CC1` came in with a logD of 2.8. Also, the Kp uu at 6 h in series [3] came out at 0.072. Moreover, in series [4], the Cmax came to 3000 nM. Moreover, the Papp A→B at 10 µM in the series on MDR1 [5] stood at 5.1 ×10⁻⁶ cm/s. Also, the IC50 in series [6] was determined as 7.2 nM. The efflux ratio at 10 µM with MDR1 [7] was 1.2. Further, the Kp at 6 h in series [8] turned out to be 0.15.
On to `CCOc1ccc(Cl)c(C(=O)NC(=O)Nc2nc3ccc(S(=O)(=O)CCCN4CCN(C)CC4)cc3s2)c1`, for which the logD in series [1] stood at 2.4. Besides, in series [9], the Kp uu at 1 h was determined as 0.52. Besides, the Papp A→B at 10 µM in the series with MDR1 [5] turned out to be 2.8 ×10⁻⁶ cm/s. The compound further displayed an IC50 in [6] of 0.31 nM. Moreover, the efflux ratio at 10 µM in the series on MDR1 [7] amounted to 5. Further, the maximum concentration (Cmax) in series [10] turned out to be 4200 nM. Also, in [11], the Kp at 1 h stood at 0.052.
